Results from different studies.
pIC50: −log10 of the molar value.
MAL12: Alpha-glucosidase MAL12 (MAL12, Saccharomyces cerevisiae S288c, UniProt P53341)

Structure (SMILES)	target	assay	conditions	pIC50
CC1(C)CC[C@]2(C(=O)O)CC[C@]3(C)C(=CC[C@@H]4[C@@]5(C)CC[C@H](O[C@@H]6O[C@H](C(=O)O)[C@@H](O)[C@H](O)[C@H]6O)C(C)(C)[C@@H]5CC[C@]43C)[C@@H]2C1	MAL12	enzyme activity, inhibitor		6.16
NC(=S)N/N=C/c1cc2ccccc2nc1SCc1cn(CC(=O)Nc2cccc([N+](=O)[O-])c2)nn1	MAL12	enzyme activity, inhibitor		3.66
CC(C)C[C@H](NC(=O)[C@H](Cc1ccccc1)NC(=O)OCc1ccccc1)C(=O)C=O	Cathepsin S (CTSS, Homo sapiens, UniProt P25774)	enzyme activity, inhibitor, fluorescence		6.82
COc1ccc(NC(=O)Cn2cc(COc3ccc(C(c4c(O)c5ccccc5oc4=O)c4c(O)c5ccccc5oc4=O)cc3OC)nn2)c(OC)c1	MAL12	enzyme activity, inhibitor, absorbance		4.28
C[C@@H]1O[C@@H](O[C@H]2[C@H](O)[C@@H](O)[C@H](OC[C@H]3O[C@@H](OC(=O)[C@]45CCC(C)(C)C[C@H]4C4=CC[C@@H]6[C@@]7(C)CC[C@H](O[C@@H]8OC[C@H](O)[C@H](O)[C@H]8O)C(C)(C)[C@@H]7CC[C@@]6(C)[C@]4(C)CC5)[C@H](O)[C@@H](O)[C@@H]3O)O[C@@H]2CO)[C@H](O)[C@H](O)[C@H]1O	MAL12	enzyme activity, inhibitor		6.05
C[C@@H](OC(C)(C)C)[C@H](NC(=O)OCc1ccccc1)C(=O)N[C@@H](CC1CCCCC1)C(=O)NN(CCC(N)=O)C(=O)C(Cl)Cl	Replicase polyprotein 1ab, main protease (rep, Severe acute respiratory syndrome coronavirus 2, UniProt P0DTD1)	enzyme activity, inhibitor	with preincubation	7.17
Cc1cccc(C)c1NC(=O)Cn1cc(CSc2nc3ccccc3cc2/C=N/NC(N)=S)nn1	MAL12	enzyme activity, inhibitor		3.82
COc1cc(C(c2c(O)c3ccccc3oc2=O)c2c(O)c3ccccc3oc2=O)ccc1OCc1cn(CC(=O)Nc2cccc(Cl)c2)nn1	MAL12	enzyme activity, inhibitor, absorbance		4.07
Cc1cc([N+](=O)[O-])ccc1NC(=O)Cn1cc(CSc2nc3ccccc3cc2/C=N/NC(N)=S)nn1	MAL12	enzyme activity, inhibitor		3.51
COc1cc(C(c2c(O)c3ccccc3oc2=O)c2c(O)c3ccccc3oc2=O)ccc1OCc1cn(CC(=O)Nc2ccc(C)cc2C)nn1	MAL12	enzyme activity, inhibitor, absorbance		4.69
Cc1cccc(NC(=O)Cn2cc(CSc3nc4ccccc4cc3/C=N/NC(N)=S)nn2)c1C	MAL12	enzyme activity, inhibitor		3.61
Cc1ccc2oc(=O)cc(NCCO)c2c1	Alpha-1A adrenergic receptor (ADRA1A, Homo sapiens, UniProt P35348, I178V/M292L)	calcium signal, antagonist		3.49
C[C@@H]1O[C@@H](O[C@H]2[C@H](O)[C@@H](O)[C@H](OC[C@H]3O[C@@H](OC(=O)[C@]45CCC(C)(C)C[C@H]4C4=CC[C@@H]6[C@@]7(C)CC[C@H](O[C@@H]8OC[C@H](O)[C@H](O)[C@H]8O)[C@@](C)(CO)[C@@H]7CC[C@@]6(C)[C@]4(C)CC5)[C@H](O)[C@@H](O)[C@@H]3O)O[C@@H]2CO)[C@H](O)[C@H](O)[C@H]1O	MAL12	enzyme activity, inhibitor		5.78
Cc1ccc(NC(=O)Cn2cc(CSc3nc4ccccc4cc3/C=N/NC(N)=S)nn2)cc1	MAL12	enzyme activity, inhibitor		3.31
C[C@@H]1O[C@@H](O[C@H]2[C@H](O[C@H]3CC[C@]4(C)[C@H]5CC=C6[C@@H]7CC(C)(C)CC[C@]7(C(=O)O[C@@H]7O[C@H](CO[C@@H]8O[C@H](CO)[C@@H](O[C@@H]9O[C@@H](C)[C@H](O)[C@@H](O)[C@H]9O)[C@H](O)[C@H]8O)[C@@H](O)[C@H](O)[C@H]7O)CC[C@@]6(C)[C@]5(C)CC[C@H]4C3(C)C)OC[C@H](O)[C@@H]2O)[C@H](O)[C@H](O)[C@H]1O	MAL12	enzyme activity, inhibitor		6.33
Cc1ccc2[nH]c(=O)c(CNC3CCCCC3)cc2c1	Alpha-1A adrenergic receptor (ADRA1A, Homo sapiens, UniProt P35348, M292L)	calcium signal, antagonist		4.96
COc1cc(C(c2c(O)c3ccccc3oc2=O)c2c(O)c3ccccc3oc2=O)ccc1OCc1cn(CC(=O)Nc2ccc(Br)cc2)nn1	MAL12	enzyme activity, inhibitor, absorbance		4.09
NC(=S)N/N=C/c1cc2ccccc2nc1SCc1cn(CC(=O)Nc2ccc([N+](=O)[O-])cc2)nn1	MAL12	enzyme activity, inhibitor		3.25
Nc1ncnc2c1ncn2[C@@H]1O[C@H](CO)[C@@H](O)[C@H]1O	Solute carrier family 22 member 6 (SLC22A6, Homo sapiens, UniProt Q4U2R8)	transporter uptake, inhibitor, radiometric	oocytes	< 3.00
COc1cc(C(c2c(O)c3ccccc3oc2=O)c2c(O)c3ccccc3oc2=O)ccc1OCc1cn(CC(=O)Nc2ccccc2F)nn1	MAL12	enzyme activity, inhibitor, absorbance		4.21
C[C@@H]1O[C@@H](O[C@H]2[C@H](O[C@H]3CC[C@@]4(C)[C@@H](CC[C@]5(C)[C@@H]4CC=C4[C@@H]6CC(C)(C)CC[C@]6(C(=O)O[C@@H]6O[C@H](CO[C@@H]7O[C@H](CO)[C@@H](O)[C@H](O)[C@H]7O)[C@@H](O)[C@H](O)[C@H]6O)CC[C@]45C)[C@]3(C)CO)OC[C@H](O)[C@@H]2O)[C@H](O)[C@H](O)[C@H]1O	MAL12	enzyme activity, inhibitor		5.76
